# Screening data as filed in PubChem BioAssay.
# TDP2 absorb – blocks human TDP2 phosphodiesterase activity; O95551; recombinant TDP2, T5PNP hydrolysis, p-nitrophenol absorbance 415 nm; inhibition, % at 12.8 µM; hit rate 0.34% among 370,000; AID 720702;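 active means inhibition above the mean of all tested compounds plus 3 SD, set per campaign, cut at about 25% in these data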;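 further: 0% = DMSO with enzyme and 100% = buffer with substrate but no TDP2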
# Target sequence (O95551 whole entry, looked up): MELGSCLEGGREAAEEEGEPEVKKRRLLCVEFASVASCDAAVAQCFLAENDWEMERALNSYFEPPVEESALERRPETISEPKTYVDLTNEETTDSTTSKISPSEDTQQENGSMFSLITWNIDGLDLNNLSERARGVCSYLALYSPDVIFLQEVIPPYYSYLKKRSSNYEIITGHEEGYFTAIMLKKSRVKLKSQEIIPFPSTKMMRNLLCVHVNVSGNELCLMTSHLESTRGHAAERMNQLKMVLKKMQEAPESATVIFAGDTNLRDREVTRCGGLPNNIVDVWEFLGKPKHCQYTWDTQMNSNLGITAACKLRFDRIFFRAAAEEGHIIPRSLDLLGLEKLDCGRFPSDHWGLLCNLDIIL
#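 System – recombinant human TDP2 · Quantity – TDP2 enzyme at 120 nM final · Doses – single concentration, 12.8 µM nominal, with 1% DMSO · Incubation – 2 h at 37 °C · Measured by – epi absorbance of p-nitrophenol freed from T5PNP by hydrolysis · Read-out – % inhibition relative to enzyme-containing and enzyme-free wells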
# core dimer inh – blocks dimerization of HCV core protein; TR-FRET GST/Flag-core106 dimerization, 1536-well; inhibition, % at 5 µM; hit rate 0.33% among 300,000; AID 1899;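 active means inhibition above the mean of all tested compounds plus 3 SD, set per screening campaign, cut at about 45% in these data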
#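 Assay system: tagged HCV core106 pair (GST and Flag); medium: KF-containing HEPES buffer, pH 7.45, DTT, CHAPS, BSA; also added: Eu donor and XL665 acceptor anti-tag antibodies; dosing: 5 µM single dose; timing: compound-protein-antibody incubation 4 h at 22.5 °C; signal: TR-FRET 671 and 617 nm emission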
# MBD2 DNA inh – inhibitors of human MBD2 binding to methylated oligonucleotide. Q9UBB5. hit rate 0.31% among 370,000. TR-FRET. inhibition, % at 4.4 µM. AID 686964; in the data active means inhibition above about 13%
# LEDGF integ inh – blocks HIV-1 LEDGF/p75-dependent DNA integration | TR-FRET IN-LEDGF/p75 DNA integration, Eu/Cy5 | inhibition, % at 3.7 µM | hit rate 0.64% among 370,000 | AID 743269;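 active means inhibition above the screen-wide mean plus 3 SD, cut at about 13% in these data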;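 further: signal is the Cy5 over europium emission ratio at 671 and 618 nm; 0% = plate median of compound wells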
# UHRF1 binding – UHRF1 methyl-DNA binding inhibition; UHRF1 binding to methylated oligo, TR-FRET; AID 687016; hit rate 0.75% among 370,000; inhibition, % at 4.4 µM; in the data active means inhibition above about 21%;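 further: UHRF1 SRA domain binding a hemimethylated CpG hairpin DNA probe; 0% = median of test compound wells and 100% = reference inhibitor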
# TDP2 inh conf – human TDP2 inhibition, confirmation | shares compounds with TDP2 absorb | recombinant human TDP2, absorbance read-out | inhibition, % at 12.8 µM | hit rate 22% among 1,100; in the data active means inhibition above about 25%;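 further: 0% = vehicle with enzyme and 100% = no enzyme buffer only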
# IN multimer up – HIV-1 integrase multimerization activation, counter-screen; shares compounds with LEDGF integ inh; TR-FRET HIV-1 integrase multimerization, biochemical; activation, % at 7.7 µM; hit rate 17% among 2,000; AID 1053131; in the data active means activation above about 8.9%
# TRFRET interf – counter-screen for LEDGF/p75 integration inhibitors: TR-FRET optical interference. TR-FRET optical interference counterscreen, HIV-1 IN multimerization. 2,000 tested, under 10 active. shares compounds with LEDGF integ inh. AID 1053135. inhibition, % at 7.7 µM;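 active means inhibition above the mean over all tested compounds plus 3 SD, which no compound reached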;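 further: 0% = integrase with antibodies and DMSO and 100% = antibodies without integrase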
# IN-LEDGF confirm – confirmation of HIV-1 LEDGF/p75-dependent integration inhibitors. shares compounds with LEDGF integ inh. TR-FRET LEDGF/p75-dependent HIV-1 integration, biochemical. inhibition, % at 3.7 µM. hit rate 36% among 2,000. AID 1053136; in the data active means inhibition above about 14%
# Active calls of the source: *; · = no result shown. Most compounds without a hit are left out; they make up all but 1.8% or so of the library.
SMILES,TDP2 absorb,core dimer inh,MBD2 DNA inh,LEDGF integ inh,UHRF1 binding,TDP2 inh conf,IN multimer up,TRFRET interf,IN-LEDGF confirm
Nc1ccccc1SCC(=O)Nc1ccc(N2CCOCC2)cc1,28*,-8,-4,18*,-5,7,2,-10,1
CN1CCN(S(=O)(=O)c2ccc(NC(=O)c3ccccc3Cl)cc2)CC1,0,0,-4,2,1,·,·,·,·
Cc1ccc(NS(=O)(=O)c2ccc(-c3cnc(C4CC4)o3)cc2)cc1,-17,-6,-4,-2,1,·,·,·,·
CC1=CC2(O)OCCN(CCO)C2=CC1=O (configuration not stated),32*,-8,2,31*,10,9,4,-19,14*
COC(=O)c1cc2c(c3c4cc(C)ccc4n(S(=O)(=O)c4ccc(C)cc4)c13)C(=O)N(Cc1ccc(C(F)(F)F)cc1)C2,-6,·,-7,3,0,·,·,·,·
COC(=O)C1CCN(C(=O)CCn2nnc(-c3cccs3)n2)CC1,-5,·,5,-2,3,·,·,·,·
COC(=O)C1=C(O)/C(=C\c2ccc(OCC(=O)Nc3ccccc3)cc2)N=C1C,6,-9,3,-2,3,·,·,·,·
Cc1ccc(S(=O)(=O)Nc2ccc(O)c3ccccc23)c(C)c1,29*,·,-9,14*,-5,10,4,-14,2
O=C1NC(=O)/C(=C/c2cccc3ccccc23)S1,1,-6,-2,6,-3,·,·,·,·
O=C(O)Cc1ccc(N2N=C(c3ccccc3)CC2=O)cc1,71*,·,9,26*,18,5,1,-5,10
Cc1ccc(NC(=O)C2OCCc3ccccc32)cc1 (configuration not stated),9,-1,1,-10,0,·,·,·,·
CC(=O)N1CCn2c3c(c(=O)c4cc(C)ccc42)CCC31 (configuration not stated),34*,4,-7,20*,-1,50*,0,-1,23*
O=c1cc(-c2ccc(F)cc2)[nH][nH]1,55*,-3,-9,17*,-1,8,2,-12,17*
O=C(NCCCO)c1ccc2nc(-c3ccco3)c(-c3ccco3)nc2c1,40*,·,-5,53*,17,31*,50*,-178,70*
CCOC(=O)c1c(C)oc2c1c(C=NCC1CCCO1)c(O)c1ccccc12 (configuration not stated),29*,·,-5,17*,9,11,1,-3,-1
CCCC1CCC2(CCCN2CCOC(=S)NCc2cccc(C)c2)CC1 (configuration not stated),-4,·,1,0,-2,·,·,·,·
CC1OC2CC(=O)OC2C2=C1C(=O)c1c(O)cccc1C2=O (configuration not stated),42*,·,-2,19*,18,44*,-1,3,41*
C/C(=N\NC(=O)c1cccc(F)c1)c1ccc(NC(=O)Cc2ccccc2)cc1,7,·,1,-2,0,·,·,·,·
CCN(C)c1nc(C)nc2c1nnn2Cc1ccccc1,1,·,1,0,0,·,·,·,·
CCCCNC(=O)CCNS(=O)(=O)c1ccc(Br)cc1,2,1,-3,1,-1,·,·,·,·
C[n+]1c(-c2ccccc2)cc2c(=Cc3ccccc3)c3ccccc3n21,36*,·,-10,28*,6,47*,4,-14,45*
COc1cc(N)c2ncccc2c1Br,76*,·,-11,29*,6,51*,5,-17,3
COc1cc(N)c2ncccc2c1SC,45*,·,-15,16*,-1,3,3,-17,14*
C[C@H]1[C@@H](OC(=O)NCc2ccc(Cl)c(Cl)c2)CC[C@@]23CCCN2C(=O)CCC[C@@H]13,7,·,1,0,0,·,·,·,·
COc1cc(CN2CC(C)OC(C)C2)cc(OC)c1 (configuration not stated),24*,-5,3,2,16,4,·,·,·
SMILES,TDP2 absorb,core dimer inh,MBD2 DNA inh,LEDGF integ inh,UHRF1 binding,TDP2 inh conf,IN multimer up,TRFRET interf,IN-LEDGF confirm
O=c1cc(-c2ccccc2)[nH][nH]1,59*,-4,-5,23*,-1,4,-2,8,3
CCOc1cccc(-c2cc(=O)[nH][nH]2)c1,45*,-6,2,29*,0,10,2,-6,4
O=C(Nc1nc(-c2ccccc2)cs1)c1ccc(=O)[nH]c1,-4,5,0,4,4,·,·,·,·
Cc1ccc(C)c(-n2c3nc(=O)[nH]c(=O)c-3cc3cc([N+](=O)[O-])ccc32)c1,52*,40,-4,21*,10,40*,-3,10,21*
N#Cc1cc([N+](=O)[O-])ccc1Oc1ccc(-c2nnco2)cc1,0,-17,0,3,-2,·,·,·,·
CC(NC(=O)Nc1ccc(O)cc1)(C(F)(F)F)C(F)(F)F,28*,-4,-7,20*,-1,19,4,-15,-4
C/C(=C\C(=O)c1ccccc1)Nc1ccc(N2CCOCC2)cc1,33*,-6,-5,22*,1,-6,3,-11,-7
COC(=O)[C@@H](C)NC(=O)C(Cc1ccc2c(c1)OCO2)NC(C)=O (some centres not stated),3,·,3,-4,-1,·,·,·,·
COc1ccc2ccccc2c1C=NNC(=O)c1cc(-c2ccc(C)c(C)c2)n[nH]1,9,·,-2,1,-3,·,·,·,·
Cc1ccccc1NC(=O)CN1C(=O)S/C(=C\c2ccc(-c3cc(C(=O)O)ccc3C)o2)C1=O,2,·,7,-1,19,·,·,·,·
Cc1ccccc1NC1=C/C(=N\S(=O)(=O)c2ccc(C(=O)O)cc2)c2ccccc2C1=O,81*,21,-9,40*,-1,75*,0,-1,74*
CC(=O)N(/N=C1\Sc2ccccc2C1=O)c1cccc(C)c1,69*,23,-6,22*,-11,53*,-1,3,51*
CC(=O)N1CCc2cc(S(=O)(=O)NCCC(=O)NCc3ccc(Cl)cc3)ccc21,-14,·,1,5,-1,·,·,·,·
CCc1nnc(N/N=C/c2ccc(N3CCC(C)CC3)c([N+](=O)[O-])c2)n1N,68*,-10,-1,38*,-6,12,2,-9,0
COc1ccc2c(c1)CCCN2C(=O)C1CCCN(S(=O)(=O)c2ccc(Br)s2)C1 (configuration not stated),6,·,0,-1,3,·,·,·,·
